Published values gathered from unrelated publications.
Compare with care: the assays were run in different laboratories.
REN: Renin (REN, Homo sapiens, UniProt P00797)
CDK4: Cyclin-dependent kinase 4 (CDK4, Homo sapiens, UniProt P11802)
Maoa: Amine oxidase [flavin-containing] A (Maoa, Rattus norvegicus, UniProt P21396)

SMILES | target | effect on | action | method | concentration | inhibition [%]
C[C@H](C(=O)N[C@H]1COc2ccccc2[C@@H]1S(C)(=O)=O)c1ccc(F)cc1 | REN | enzyme activity | inhibitor |  | 10 µM | -2
CCOC(=O)[C@H]1Cc2c(cc([N+](=O)[O-])cc2[N+](=O)[O-])[C@H](O)[C@]12C(=O)Nc1c(F)cccc12 | CDK4 | cell-free assay | inhibitor | TR-FRET | 1 µM | 32.6
CN(C)C(=O)COC(=O)Cc1ccc(OC(=O)c2ccc(NC(=N)N)cc2)cc1 | REN | enzyme activity | inhibitor |  | 10 µM | 1
CCOC(=O)[C@H]1Cc2c(cc([N+](=O)[O-])cc2[N+](=O)[O-])[C@@H](O)[C@@]12C(=O)Nc1cccc(Br)c12 | CDK4 | cell-free assay | inhibitor | TR-FRET | 1 µM | 45.6
O=C(Nc1cccnn1)N1CCN([C@@H]2CCOc3cc(C(F)(F)F)ccc32)CC1 | Maoa | cell-free assay |  |  | 20 µM | 14
CC(C)C[C@H](NC(=O)[C@H](Cc1ccccc1)NC(=O)c1cnccn1)B(O)O | Chymotrypsinogen A (Bos taurus, UniProt P00766) | enzyme activity | inhibitor |  | 33 µM | 53
Cn1cc(-c2cc(F)cc(N3CCn4c(cc5c4CCCC5)C3=O)c2CO)cc(Nc2ccc(N3CCN(C4COC4)CC3)cn2)c1=O | Serine/threonine-protein kinase MRCK beta (CDC42BPB, Homo sapiens, UniProt Q9Y5S2) | enzyme activity | inhibitor |  | 0.1 µM | 2
CCOC(=O)[C@H]1Cc2c(cc([N+](=O)[O-])cc2[N+](=O)[O-])[C@H](O)[C@]12C(=O)Nc1ccc(Cl)cc12 | CDK4 | cell-free assay | inhibitor | TR-FRET | 1 µM | 45.2
C#Cc1n[nH]c2c(-c3cn(C(C)c4ccccn4)c(=O)[nH]c3=O)cc(F)cc12 (centres unmarked) | Ephrin type-A receptor 5 (EPHA5, Homo sapiens, UniProt P54756) | enzyme activity | inhibitor |  | 1 µM | 4
CCOC(=O)[C@H]1Cc2c(cc([N+](=O)[O-])cc2[N+](=O)[O-])[C@H](O)[C@]12C(=O)Nc1ccc(C)cc12 | CDK4 | cell-free assay | inhibitor | TR-FRET | 1 µM | 27.1
COCCCOc1cc(C[C@@H](C[C@H](N)[C@@H](O)C[C@H](C(=O)NCC(C)(C)C(N)=O)C(C)C)C(C)C)ccc1OC | REN | enzyme activity | inhibitor |  | 1 nM | 11
COc1cc(Nc2ncc(F)c(Nc3ccc4c(n3)NC(=O)C(C)(C)O4)n2)cc(OC)c1OC | Cyclin-G-associated kinase (GAK, Homo sapiens, UniProt O14976) | binding |  |  | 10 µM | 95
C#Cc1n[nH]c2c(-c3cn([C@@H](C)c4ccccc4)c(=O)[nH]c3=O)cc(F)cc12 | Fibroblast growth factor receptor 3 (FGFR3, Homo sapiens, UniProt P22607) | enzyme activity | inhibitor |  | 0.1 µM | -2.7
Clc1ccc2c(C3CCN(CCc4c[nH]c5ccccc45)CC3)c[nH]c2c1 | Maoa | ligand displacement |  | radioligand | 10 µM | 15
